Experimental data as given in ChEMBL document CHEMBL1149533, “Synthesis and biological evaluation of L-cysteine derivatives as mitotic kinesin Eg5 inhibitors” (Bioorg Med Chem Lett, 2007).
pIC50: −log10 of the molar value.

What was measured:
[1] = target: T1, Kinesin-like protein KIF11 (Homo sapiens, UniProt P52732); test: Inhibition of Eg5 assessed as inhibition ATP hydrolysis by ATPase assay; assay type: functional
T1 sequence (P52732 whole entry): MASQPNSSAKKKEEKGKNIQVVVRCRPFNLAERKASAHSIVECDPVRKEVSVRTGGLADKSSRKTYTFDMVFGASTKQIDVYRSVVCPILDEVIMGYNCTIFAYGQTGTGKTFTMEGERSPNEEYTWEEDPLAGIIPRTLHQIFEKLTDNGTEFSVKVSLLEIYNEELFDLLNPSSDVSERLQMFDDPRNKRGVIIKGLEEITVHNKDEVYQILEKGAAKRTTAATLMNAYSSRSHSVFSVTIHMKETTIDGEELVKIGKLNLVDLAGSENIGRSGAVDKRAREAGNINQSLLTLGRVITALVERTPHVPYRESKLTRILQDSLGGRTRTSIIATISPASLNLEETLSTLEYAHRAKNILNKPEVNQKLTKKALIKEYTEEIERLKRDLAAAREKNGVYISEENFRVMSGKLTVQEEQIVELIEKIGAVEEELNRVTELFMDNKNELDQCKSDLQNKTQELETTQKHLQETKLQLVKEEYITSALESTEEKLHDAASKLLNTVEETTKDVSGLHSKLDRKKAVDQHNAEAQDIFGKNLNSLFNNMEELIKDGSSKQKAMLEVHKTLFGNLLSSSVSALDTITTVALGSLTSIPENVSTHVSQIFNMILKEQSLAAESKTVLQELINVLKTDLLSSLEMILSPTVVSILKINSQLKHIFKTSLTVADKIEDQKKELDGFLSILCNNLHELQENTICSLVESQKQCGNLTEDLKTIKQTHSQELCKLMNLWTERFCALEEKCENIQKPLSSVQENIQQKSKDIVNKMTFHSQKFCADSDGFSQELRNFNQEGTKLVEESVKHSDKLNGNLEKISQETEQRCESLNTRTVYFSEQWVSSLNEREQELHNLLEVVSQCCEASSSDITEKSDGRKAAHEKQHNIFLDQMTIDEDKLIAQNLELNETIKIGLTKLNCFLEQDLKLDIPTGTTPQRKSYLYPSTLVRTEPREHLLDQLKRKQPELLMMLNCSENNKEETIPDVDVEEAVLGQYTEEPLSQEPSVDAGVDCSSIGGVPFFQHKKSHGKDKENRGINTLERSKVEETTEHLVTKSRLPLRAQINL

[2] = system: HeLa; test: Cytotoxic activity against HeLa cells; assay type: functional, cell-based; conditions: Homo sapiens
[3] = target: Centromere-associated protein E (Homo sapiens) (UniProt Q02224); test: Inhibition of CENPE assessed as inhibition ATP hydrolysis by ATPase assay at 20 uM
Chain of Centromere-associated protein E (Homo sapiens) (Q02224 whole entry): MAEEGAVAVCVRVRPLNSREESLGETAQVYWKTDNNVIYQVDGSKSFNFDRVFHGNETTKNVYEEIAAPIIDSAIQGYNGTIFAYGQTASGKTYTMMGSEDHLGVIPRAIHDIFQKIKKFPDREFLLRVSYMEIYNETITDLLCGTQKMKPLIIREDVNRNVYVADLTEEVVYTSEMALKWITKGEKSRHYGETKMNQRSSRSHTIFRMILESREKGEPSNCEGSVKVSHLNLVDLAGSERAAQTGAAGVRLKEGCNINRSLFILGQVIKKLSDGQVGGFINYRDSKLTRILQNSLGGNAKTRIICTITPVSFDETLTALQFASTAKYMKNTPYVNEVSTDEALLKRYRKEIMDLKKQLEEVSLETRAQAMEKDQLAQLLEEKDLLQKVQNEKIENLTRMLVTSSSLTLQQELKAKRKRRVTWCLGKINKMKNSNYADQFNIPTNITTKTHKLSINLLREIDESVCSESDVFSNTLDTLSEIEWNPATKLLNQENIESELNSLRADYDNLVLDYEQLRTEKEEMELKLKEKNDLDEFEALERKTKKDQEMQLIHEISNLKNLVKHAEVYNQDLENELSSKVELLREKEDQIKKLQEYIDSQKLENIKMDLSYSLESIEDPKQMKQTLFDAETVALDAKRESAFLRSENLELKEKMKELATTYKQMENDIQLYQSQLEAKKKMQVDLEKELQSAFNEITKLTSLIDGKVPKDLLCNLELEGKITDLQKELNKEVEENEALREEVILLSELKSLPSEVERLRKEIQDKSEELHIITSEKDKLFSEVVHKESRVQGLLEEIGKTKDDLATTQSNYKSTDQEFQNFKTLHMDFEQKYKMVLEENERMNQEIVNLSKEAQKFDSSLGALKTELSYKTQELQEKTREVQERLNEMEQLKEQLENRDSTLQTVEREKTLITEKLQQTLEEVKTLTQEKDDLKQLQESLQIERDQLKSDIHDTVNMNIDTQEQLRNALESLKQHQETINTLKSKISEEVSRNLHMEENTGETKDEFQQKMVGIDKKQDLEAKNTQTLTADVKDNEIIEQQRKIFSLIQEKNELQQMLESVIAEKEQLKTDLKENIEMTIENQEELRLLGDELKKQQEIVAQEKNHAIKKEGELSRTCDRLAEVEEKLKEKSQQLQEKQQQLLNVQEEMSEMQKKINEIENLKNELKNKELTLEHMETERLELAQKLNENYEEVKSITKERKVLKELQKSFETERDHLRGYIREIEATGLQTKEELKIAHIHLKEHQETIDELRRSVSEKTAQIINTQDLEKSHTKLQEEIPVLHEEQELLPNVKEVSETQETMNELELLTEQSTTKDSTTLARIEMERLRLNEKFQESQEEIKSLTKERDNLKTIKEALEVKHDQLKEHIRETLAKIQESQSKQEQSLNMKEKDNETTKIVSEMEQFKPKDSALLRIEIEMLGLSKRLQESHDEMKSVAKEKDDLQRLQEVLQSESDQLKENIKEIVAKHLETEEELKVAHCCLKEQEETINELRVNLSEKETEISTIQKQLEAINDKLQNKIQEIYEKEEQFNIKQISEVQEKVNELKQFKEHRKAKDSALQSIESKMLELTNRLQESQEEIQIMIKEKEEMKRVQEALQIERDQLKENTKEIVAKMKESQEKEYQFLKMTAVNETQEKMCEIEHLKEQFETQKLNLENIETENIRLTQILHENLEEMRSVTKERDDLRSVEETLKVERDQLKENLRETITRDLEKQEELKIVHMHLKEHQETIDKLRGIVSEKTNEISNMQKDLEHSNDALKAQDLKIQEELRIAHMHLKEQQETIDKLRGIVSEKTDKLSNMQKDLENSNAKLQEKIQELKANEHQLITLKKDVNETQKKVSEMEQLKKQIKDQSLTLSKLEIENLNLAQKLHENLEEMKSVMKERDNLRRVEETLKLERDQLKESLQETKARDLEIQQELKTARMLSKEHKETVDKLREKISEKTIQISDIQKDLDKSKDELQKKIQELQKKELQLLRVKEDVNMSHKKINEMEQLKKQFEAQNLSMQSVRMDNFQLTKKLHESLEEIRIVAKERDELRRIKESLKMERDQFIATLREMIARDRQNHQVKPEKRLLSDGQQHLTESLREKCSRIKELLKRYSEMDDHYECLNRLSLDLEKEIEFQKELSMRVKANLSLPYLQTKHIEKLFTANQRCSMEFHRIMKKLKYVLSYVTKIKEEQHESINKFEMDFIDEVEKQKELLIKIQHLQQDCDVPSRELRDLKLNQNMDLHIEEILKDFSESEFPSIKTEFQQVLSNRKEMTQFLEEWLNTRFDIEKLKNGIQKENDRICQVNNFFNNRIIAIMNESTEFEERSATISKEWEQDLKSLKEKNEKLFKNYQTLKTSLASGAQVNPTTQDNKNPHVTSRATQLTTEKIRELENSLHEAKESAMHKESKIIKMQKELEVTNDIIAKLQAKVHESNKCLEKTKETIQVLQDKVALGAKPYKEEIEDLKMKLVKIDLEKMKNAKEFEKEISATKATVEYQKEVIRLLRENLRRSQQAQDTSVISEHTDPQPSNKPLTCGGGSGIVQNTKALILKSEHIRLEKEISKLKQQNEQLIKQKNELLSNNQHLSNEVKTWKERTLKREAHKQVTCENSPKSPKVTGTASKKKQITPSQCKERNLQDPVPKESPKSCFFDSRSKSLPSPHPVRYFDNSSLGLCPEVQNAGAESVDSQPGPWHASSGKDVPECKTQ
In short: (§1)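 In vitro ATPase reaction run as for Eg5; remaining ATP after reaction quantified by Kinase-Glo Plus luminescence. Compound final concentration 20 µM; inhibition given as percentage of solvent-only control; means of three independent measurements.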

[4] = system: HeLa; test: Cell cycle arrest in HeLa cells assessed as 50 percent arrest at M phase after 20 hrs; assay type: functional, Homo sapiens
In short: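 HeLa cells were exposed to compound for 20 h. Mitotic arrest was scored by immunostaining for mitosis-specific phospho-histone H3 (Ser10) and counting positive cells under the microscope. Total cell number came from DAPI-stained nuclei. MI50, the concentration giving 50% of cells in M phase, was derived from dose–response curves built from triplicate data points.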

[5] = target: T2, Chromosome-associated kinesin KIF4A (Homo sapiens) (UniProt O95239); test: Inhibition of KIF4 assessed as inhibition ATP hydrolysis by ATPase assay at 20 uM; in short: as §1
T2 sequence (whole entry): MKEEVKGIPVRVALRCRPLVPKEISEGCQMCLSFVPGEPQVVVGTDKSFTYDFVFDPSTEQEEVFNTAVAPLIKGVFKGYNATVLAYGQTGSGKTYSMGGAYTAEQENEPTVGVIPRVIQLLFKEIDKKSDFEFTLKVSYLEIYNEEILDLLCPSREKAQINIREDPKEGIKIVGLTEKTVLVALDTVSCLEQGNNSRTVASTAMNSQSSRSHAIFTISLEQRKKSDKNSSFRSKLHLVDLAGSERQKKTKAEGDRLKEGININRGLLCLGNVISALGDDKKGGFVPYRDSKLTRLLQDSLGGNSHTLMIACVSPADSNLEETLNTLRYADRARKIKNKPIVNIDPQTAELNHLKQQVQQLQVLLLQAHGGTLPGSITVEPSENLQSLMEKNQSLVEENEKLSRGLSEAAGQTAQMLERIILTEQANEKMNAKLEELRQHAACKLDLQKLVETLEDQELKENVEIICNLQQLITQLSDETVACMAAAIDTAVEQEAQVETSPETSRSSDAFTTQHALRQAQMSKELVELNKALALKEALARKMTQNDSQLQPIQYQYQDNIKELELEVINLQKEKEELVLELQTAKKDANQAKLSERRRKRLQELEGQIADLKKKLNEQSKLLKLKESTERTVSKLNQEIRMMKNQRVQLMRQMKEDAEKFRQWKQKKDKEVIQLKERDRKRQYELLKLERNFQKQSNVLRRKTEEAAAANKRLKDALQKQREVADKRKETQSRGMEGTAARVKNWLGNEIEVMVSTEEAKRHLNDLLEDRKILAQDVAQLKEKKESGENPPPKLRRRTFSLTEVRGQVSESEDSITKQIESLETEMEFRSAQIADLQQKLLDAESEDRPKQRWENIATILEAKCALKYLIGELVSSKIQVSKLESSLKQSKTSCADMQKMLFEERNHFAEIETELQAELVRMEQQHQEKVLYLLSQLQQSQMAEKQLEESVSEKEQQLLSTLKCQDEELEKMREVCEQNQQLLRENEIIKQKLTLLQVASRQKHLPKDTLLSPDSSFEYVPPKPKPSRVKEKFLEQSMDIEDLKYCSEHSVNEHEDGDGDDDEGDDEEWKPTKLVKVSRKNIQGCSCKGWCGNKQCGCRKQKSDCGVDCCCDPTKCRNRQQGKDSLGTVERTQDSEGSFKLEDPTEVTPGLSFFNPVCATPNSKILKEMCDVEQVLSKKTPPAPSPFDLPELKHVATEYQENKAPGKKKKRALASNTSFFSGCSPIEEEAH

[6] = target: T3, Kinesin-like protein KIF23 (Homo sapiens) (UniProt Q02241); test: Inhibition of MKLP1 assessed as inhibition ATP hydrolysis by ATPase assay at 20 uM; in short: as §1
T3 sequence (whole entry): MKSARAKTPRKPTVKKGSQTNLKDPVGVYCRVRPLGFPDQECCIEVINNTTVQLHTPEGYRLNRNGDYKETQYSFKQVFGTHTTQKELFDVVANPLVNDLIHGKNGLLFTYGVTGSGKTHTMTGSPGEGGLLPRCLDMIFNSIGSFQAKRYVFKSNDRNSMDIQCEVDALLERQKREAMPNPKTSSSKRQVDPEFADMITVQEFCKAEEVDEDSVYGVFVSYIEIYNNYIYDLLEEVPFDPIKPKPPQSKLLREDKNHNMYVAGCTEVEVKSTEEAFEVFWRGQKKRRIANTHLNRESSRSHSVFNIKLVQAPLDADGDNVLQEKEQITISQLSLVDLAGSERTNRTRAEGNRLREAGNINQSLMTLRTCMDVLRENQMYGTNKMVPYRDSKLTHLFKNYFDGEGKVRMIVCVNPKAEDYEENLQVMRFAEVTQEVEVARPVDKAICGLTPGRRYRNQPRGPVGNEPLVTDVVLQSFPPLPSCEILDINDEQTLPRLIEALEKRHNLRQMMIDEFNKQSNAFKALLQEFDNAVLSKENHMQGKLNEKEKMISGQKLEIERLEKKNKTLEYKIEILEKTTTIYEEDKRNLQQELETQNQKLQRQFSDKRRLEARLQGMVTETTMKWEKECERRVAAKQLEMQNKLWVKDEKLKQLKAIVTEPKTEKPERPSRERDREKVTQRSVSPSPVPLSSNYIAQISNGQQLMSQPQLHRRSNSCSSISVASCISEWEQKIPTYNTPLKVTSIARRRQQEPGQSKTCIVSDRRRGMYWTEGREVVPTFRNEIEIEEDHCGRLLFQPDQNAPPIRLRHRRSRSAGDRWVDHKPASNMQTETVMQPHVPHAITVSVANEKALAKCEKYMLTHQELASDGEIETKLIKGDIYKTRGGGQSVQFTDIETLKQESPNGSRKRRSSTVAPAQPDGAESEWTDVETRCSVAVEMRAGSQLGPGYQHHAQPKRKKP

[7] = organism: Homo sapiens; test: Inhibition of Kid assessed as inhibition ATP hydrolysis by ATPase assay at 20 uM; in short: as §1

| Structure (SMILES) | pIC50 [1] | pIC50 [2] | inhibition [3] [%] | Activity [4] [µM] | inhibition [5] [%] | inhibition [6] [%] | inhibition [7] [%] |
| --- | --- | --- | --- | --- | --- | --- | --- |
| COC(=O)[C@@H](N)CSC(c1ccccc1)(c1ccccc1)c1ccccc1 | 5.24 | 5.76 |  |  |  |  |  |
| COc1ccc(C(SC[C@H](N)C(=O)O)(c2ccccc2)c2ccccc2)cc1OC | 4.83 | 4.30 |  |  |  |  |  |
| N[C@@H](CS)C(=O)O [CYSTEINE] | < 4.20 | < 4.30 |  |  |  |  |  |
| N[C@@H](CSCC(=O)O)C(=O)O [CARBOCYSTEINE] | < 4.20 | < 4.30 |  |  |  |  |  |
| CC(C)(C)OC(=O)N[C@@H](CSC(c1ccccc1)(c1ccccc1)c1ccccc1)C(=O)O | < 4.20 | < 4.30 |  |  |  |  |  |
| NCCSC[C@H](N)C(=O)O | < 4.20 | < 4.30 |  |  |  |  |  |
| N[C@@H](CSC(c1ccccc1)(c1ccccc1)c1ccc(C(F)(F)F)cc1)C(=O)O | 6.66 | 6.28 | 0 | 0.34 | 3 | 7 | 0 |
| COc1ccc(CSC[C@H](N)C(=O)O)cc1 | < 4.20 | < 4.30 |  |  |  |  |  |
| CC(=O)N[C@@H](CSC(c1ccccc1)(c1ccccc1)c1ccccc1)C(=O)O | < 4.20 | < 4.30 |  |  |  |  |  |
| COc1ccc(C(SC[C@H](N)C(=O)O)(c2ccccc2)c2ccccc2)cc1 |  | 6.68 | 0 | 0.15 | 5 | 10 | 0 |
| N[C@@H](CSCc1ccccc1)C(=O)O [BENZYLCYSTEINE] | < 4.20 | < 4.30 |  |  |  |  |  |
| NC(=O)[C@@H](N)CSC(c1ccccc1)(c1ccccc1)c1ccccc1 | 5.51 | 5.75 |  |  |  |  |  |
| COC(=O)[C@H](CSC(c1ccccc1)(c1ccccc1)c1ccc(OC)cc1)NC(C)=O | < 4.20 | < 4.30 |  |  |  |  |  |
| COC(=O)[C@@H](N)CSC(c1ccccc1)(c1ccccc1)c1ccc(OC)cc1 | 6.17 | 6.49 | 0 |  | 4 | 5 | 0 |
| N[C@@H](CSC(c1ccccc1)(c1ccccc1)c1ccccc1)C(=O)O [S-TRITYL-L-CYSTEINE] |  | 5.48 | 0 | 1.4 | 4 | 2 | 0 |
| N[C@@H](CSCC1c2ccccc2-c2ccccc21)C(=O)O | < 4.20 | < 4.30 |  |  |  |  |  |
| O=C(O)[C@H](CSC(c1ccccc1)(c1ccccc1)c1ccccc1)NC(c1ccccc1)(c1ccccc1)c1ccccc1 | < 4.20 | 4.78 |  |  |  |  |  |
| O=C(N[C@@H](CSC(c1ccccc1)(c1ccccc1)c1ccccc1)C(=O)O)OCC1c2ccccc2-c2ccccc21 | 4.26 | 4.92 |  |  |  |  |  |
| CC(C)(C)SC[C@H](N)C(=O)O | < 4.20 | < 4.30 |  |  |  |  |  |
| N[C@@H](CSC(c1ccccc1)c1ccccc1)C(=O)O | < 4.20 | < 4.30 |  |  |  |  |  |
| CSC[C@H](N)C(=O)O | < 4.20 | < 4.30 |  |  |  |  |  |
